SMILES strings stand for the structures. The campaign covered roughly 360,000 compounds. About 1,700 (0.47%) were called active.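 Rule for the calls: active = inhibition above its plate's cutoff, the mean of tested wells on that plate plus 3 SD (cut at about 29% in these data); inactive = the rest.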 What follows is part of a selection rich in actives, with near analogues and random picks from the rest.

Chain of Melanocortin receptor 4 (Homo sapiens) (P32245 whole entry, looked up): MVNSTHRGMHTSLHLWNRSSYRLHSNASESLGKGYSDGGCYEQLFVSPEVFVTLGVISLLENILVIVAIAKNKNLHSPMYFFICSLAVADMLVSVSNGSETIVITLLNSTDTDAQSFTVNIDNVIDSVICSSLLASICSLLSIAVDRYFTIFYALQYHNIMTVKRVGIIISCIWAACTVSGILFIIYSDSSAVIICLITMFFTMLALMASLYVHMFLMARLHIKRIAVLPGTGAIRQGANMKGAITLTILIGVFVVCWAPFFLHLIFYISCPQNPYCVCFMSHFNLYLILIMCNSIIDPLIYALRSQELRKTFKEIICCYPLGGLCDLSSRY

The target of this assay is Melanocortin receptor 4 (Homo sapiens) (UniProt P32245). Nature of the assay: blockers of MC4R Gs-cAMP response – cell-based, TR-FRET, antagonist arm of biased-ligand search, primary screen (AID 540295).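 Note: 0% = Melanotan II alone and 100% = Melanotan II plus saturating MCL0020.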 The following applies: MC4R-expressing cells, MTII-stimulated cAMP, LANCE TR-FRET; at 6.5 µM; stronger effect = higher value. In outline:
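Assay system: human MC4R-expressing U2OS cells; reagent: Melanotan II stimulation of cells; dosing: 6.5 µM single dose; timing: compound 30 min, challenge 1 h, detection 1 h; signal: TR-FRET cAMP assay; replicates: one well per compound, no replicates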
Background: TR-FRET usually uses a lanthanide donor and a delayed reading to cut background.
Usually inhibition stands for the relative decrease from the control value, in per cent. In the case of `CNC(=O)C1CN(C(=O)c2cccc(S(=O)(=O)N3CCc4ccccc43)c2)c2ccccc2O1` (centres undefined), the inhibition is 5.06% (inactive).

In the case of `Cc1ccc(OCC(=O)Nc2cccc3c2CCCC3)cc1C`, the inhibition is 5.28% (inactive).

As to `O=C1C=CC(=O)N1c1ccc(N2CCCCC2)cc1`, the inhibition was 43.8% (active).

For the compound `O=C(CN1C(=O)NC2(CCCC2)C1=O)Nc1cc(C(F)(F)F)ccc1N1CCOCC1`, the inhibition was 2.08% (inactive).

As to `Cc1ccc(C)c(N2CCN(C(=O)CCc3nc(-c4cccc(C(F)(F)F)c4)no3)CC2)c1`, the inhibition is -2.59% (inactive).

As for `CC(C)N(c1ccccc1)c1ncnc(NCCC(=O)O)c1[N+](=O)[O-]`, the inhibition is 9.58% (inactive).

In the case of `Cc1ccc(CSc2nnc(-c3cnccn3)n2C)cc1`, the inhibition is 29.1% (active).

With `O=C(O)CN1C(=O)CC(Cc2ccccc2)C1=O` (centres undefined), the inhibition is -3.51% (inactive).

As for `Cn1cccc1C1(C(F)(F)F)NCCNC1=O` (centres undefined), the inhibition was 1.67% (inactive).

As to `Cn1nc(C(F)(F)F)cc1C(=O)O`, the inhibition is -0.27% (inactive).

Regarding `O=C(NNS(=O)(=O)c1c(F)cc(F)c(Cl)c1F)C12CC3CC(CC(C3)C1)C2`, the inhibition was -0.65% (inactive).

Turning to `CN(C)C(CNC(=O)c1cccc(C#N)c1)c1ccco1` (centres undefined), the inhibition was 0.76% (inactive).

As for `Cc1ccc([N+](=O)[O-])cc1S(=O)(=O)N1CCCN(C)CC1`, the inhibition is -8.59% (inactive).

Take `COc1ccc(Cc2cc(-c3ccc(F)cc3)n[nH]c2=O)cc1`: the inhibition was 9.23% (inactive).

With `Cc1ccccc1-c1n[nH]c(=S)n1/N=C/c1ccc(-c2ccccc2Br)o1`, the inhibition is 28.7% (active).

For `CN(CC(=O)NNC(=O)CNC(=O)c1ccccc1Cl)S(=O)(=O)c1ccc(Cl)cc1`, the inhibition is 2.86% (inactive).

For `CSc1ccc(C#N)cc1NC(=O)c1ccc(Cl)cc1`, the inhibition is 2.18% (inactive).

Consider `CCCNc1ncnc2sc(C)c(C)c12`, for which the inhibition was -9.19% (inactive).

In the case of `CC(=O)N1CCN(S(=O)(=O)c2c(F)cc(F)c(Cl)c2F)CC1`, the inhibition is 32.7% (active).

Consider `COc1ccc(N)cc1NC(=O)CN1CCOCC1`, for which the inhibition was -2.41% (inactive).

On to `CN(CCC#N)c1ncnc2scc(-c3ccccc3)c12`, for which the inhibition is -6.59% (inactive).

Take `COc1cc([N+](=O)[O-])ccc1NC(=O)COC(=O)CCOc1ccc(C)cc1`: the inhibition was 7.73% (inactive).

In the case of `O=C(OCC(=O)N1CCCCCC1)c1cnc(Cl)c(Cl)c1`, the inhibition was 30.5% (active).

Turning to `Cc1ccc(S(=O)(=O)CCC(=O)OCC(=O)N(C)Cc2ccccc2)cc1`, the inhibition was 33.6% (active).

As to `Cc1ccnc(NC(=O)c2ccc(Cl)c([N+](=O)[O-])c2)c1`, the inhibition was 23.3% (inactive).

For the compound `CC[C@@H]1Cc2cc(O)ccc2C2=C1c1ccc(O)cc1C[C@H]2CC`, the inhibition is 10.4% (inactive).

`CCOC(=O)N1CCN(Cc2nnc(-c3ccccc3Cl)o2)CC1`: the inhibition was 2.09% (inactive).

For `COC(=O)[C@H](Cc1ccccc1)NC(=O)[C@@H]1C[C@H]1[C@@H](NC(=O)OCc1ccccc1)c1ccccc1`, the inhibition was 29.7% (active).

Consider `C/C(=N\OCC(=O)Nc1ccc(Br)cc1)c1cccs1`, for which the inhibition was -1.35% (inactive).

Turning to `O=C1CCC(=O)N(c2ccccc2)N1`, the inhibition is 22.5% (inactive).

As for `Cc1ccc(C)c(NS(=O)(=O)c2ccc(OCC(=O)NCc3cccnc3)cc2)c1`, the inhibition is -2.79% (inactive).

Regarding `O=C(O)C(=Cc1ccc([N+](=O)[O-])cc1)CCc1ccccc1`, the inhibition was -2.43% (inactive).

For the compound `COc1ccc(-c2ccc(CCC(=O)O)n2-c2ccc(O)cc2)cc1`, the inhibition was 1% (inactive).

Regarding `CC(C)Nc1nc(NCCOc2ccccc2Cl)c2sccc2n1`, the inhibition is -7.14% (inactive).

Regarding `Cc1cccc(C(=O)N2CCCC(Nc3ccc(C(C)C)cc3)C2)n1` (centres undefined), the inhibition is -4.44% (inactive).

For the compound `O=C(COc1ccc(-n2cnnn2)cc1)Nc1ccccc1Cl`, the inhibition was -4.5% (inactive).

For `COc1ccc(-n2nc(C(=O)NCC(=O)N3CCN(c4ccccc4OC)CC3)c3ccccc3c2=O)c(OC)c1`, the inhibition is 1.93% (inactive).

Regarding `CC(OC(=O)CCCc1c[nH]c2ccccc12)C(=O)Nc1ccc(S(N)(=O)=O)cc1` (centres undefined), the inhibition was -3.17% (inactive).

With `Cc1cccc(-n2ncc(Cl)c(Cl)c2=O)c1`, the inhibition is 27.8% (inactive).

On to `Cc1ccc(C)c(NC(=O)CN(C)C(=O)COc2ccc3ccccc3c2)c1`, for which the inhibition is 2.76% (inactive).

With `COc1ccc(CCCNC(=O)C2Cc3c(-c4cccc(C(N)=O)c4)ccnc3O2)cc1` (centres undefined), the inhibition is 2.69% (inactive).

Take `CCOc1ccc(OCC(=O)Nc2c3c(nn2C(C)(C)C)CS(=O)(=O)C3)cc1`: the inhibition was 1.77% (inactive).

In the case of `CC(C)=C(NC(=O)c1ccco1)C(=O)NCCc1nc2ccccc2[nH]1`, the inhibition is 2.22% (inactive).

With `Cc1ccc2c(c1)C1CN(C)CCC1N2S(=O)(=O)c1ccc(Oc2ccc([N+](=O)[O-])cc2)cc1` (centres undefined), the inhibition was 2.73% (inactive).

On to `COc1ccccc1CC(=O)Nc1ccc(F)cc1F`, for which the inhibition was 28.9% (active).

On to `O=C(Nc1ccc(F)c([N+](=O)[O-])c1)C1CC(=O)N(Cc2ccccc2)C1` (centres undefined), for which the inhibition is 35.5% (active).

Consider `CS/C(=C\C(=O)c1ccco1)Nc1ccccc1Cl`, for which the inhibition was 12.1% (inactive).

Turning to `CC(C)(C)OC(=O)N1CCC(NC(=O)c2[nH]cnc2C(=O)N[C@@H](Cc2ccccc2)C(=O)OCc2ccccc2)CC1`, the inhibition was 35.5% (active).

Turning to `S=C(Cc1ccc(Cl)cc1)N1CCOCC1`, the inhibition is 2.15% (inactive).

Take `O=C(NC1=CC(=O)c2ccccc2C1=O)c1ccccc1`: the inhibition is 34.6% (active).

Consider `CCC1(C)Cc2c(sc3[nH]c(=S)n(Cc4ccccc4)c(=O)c23)CO1` (centres undefined), for which the inhibition is 3.15% (inactive).

As for `C=CCOC(=O)C1=C(C)N=C2SCCC(=O)N2C1/C=C/c1ccccc1OC` (centres undefined), the inhibition is 6.17% (inactive).

Regarding `CCOC(=O)c1c(NC(=O)CCl)sc(C(=O)N(CC)CC)c1C`, the inhibition was 32.6% (active).

With `COc1ccccc1-c1nnc(NC(=O)c2cccc(N3C(=O)CCC3=O)c2)o1`, the inhibition is 17.9% (inactive).

In the case of `CCOC(=O)C(C)n1cnc2scc(-c3ccc(C)c(C)c3)c2c1=O` (centres undefined), the inhibition is 1.47% (inactive).

As to `COc1ccc2sc(-c3ccc(S(C)(=O)=O)cc3)c(-c3ccc(C(N)=O)cc3)c2c1`, the inhibition was 35.3% (active).

As for `CSc1nnc2c(n1)OC(c1ccsc1)N(C(C)=O)c1ccccc1-2` (centres undefined), the inhibition is 3.07% (inactive).

For `CCOC(=O)C1=CN(Cc2ccc(Br)cc2)S(=O)(=O)NC1C` (centres undefined), the inhibition is 1.79% (inactive).

Consider `O=C(CCNC(=O)C1CCN(S(=O)(=O)c2ccccc2)CC1)NC1CC1`, for which the inhibition is 8.45% (inactive).

`C=C(C)Cn1c(N2CCCC2)nc2c1c(=O)[nH]c(=O)n2C`: the inhibition was -7.2% (inactive).

As to `COc1ccc(-c2n[nH]c(C)c2-c2ccccc2OC)c(O)c1`, the inhibition is 29.1% (active).

In the case of `O=C(OCC(=O)N1CCCC1)c1ccc(Cl)nc1`, the inhibition is -3.4% (inactive).

As to `OC(CN1C2=NCCCN2c2ccccc21)c1ccc(Br)cc1` (centres undefined), the inhibition was -7.35% (inactive).

As to `COc1ccc(Oc2c(Cl)cnn(-c3ccccc3)c2=O)cc1`, the inhibition is 54.6% (active).

`CCCS(=O)(=O)NC(=O)C1(C)CCCN(C(=O)c2ccnc(Cl)c2)C1` (centres undefined): the inhibition is -1.37% (inactive).

For `CC(=O)N(Cc1cccs1)C1CCOC(C)(C)C1` (centres undefined), the inhibition was -3.32% (inactive).

Consider `CC(=O)Nc1ccc(S(=O)(=O)N2CCn3cccc3C2C)cc1` (centres undefined), for which the inhibition is 1.62% (inactive).

Regarding `O=C(c1ccc2c(c1)N(Cc1ccc(F)cc1)C(=O)c1ccccc1S2(=O)=O)N1CCN(c2ccccn2)CC1`, the inhibition was 30.5% (active).

`COc1ccccc1-c1n[nH]c2c1[C@H](C)CC[C@H]2C(C)C`: the inhibition was 10% (inactive).

For the compound `CCOC(=O)c1c(NC(=O)COC(=O)c2ccc(S(=O)(=O)C(F)F)cc2)sc(C(=O)N(C)C)c1C`, the inhibition is 8.14% (inactive).

For `CCOc1ccc(S(=O)(=O)NCc2ccc3c(c2)OCO3)cc1C`, the inhibition is 3.78% (inactive).

Consider `Cc1cccc(CS(=O)(=O)c2ncc(Cl)c(C(=O)Nc3ccc(F)cc3)n2)c1`, for which the inhibition was 12.4% (inactive).

Consider `COc1cc(NC(=O)c2cc(-c3ccc(F)cc3OC(C)C)n[nH]2)cc(OC)c1OC`, for which the inhibition was 19.5% (inactive).

For `CC(CCc1ccccc1)NC(=O)c1cnc(Cl)c(Cl)c1` (centres undefined), the inhibition is 9.38% (inactive).

Turning to `O=C(c1ccc2c(c1)C(=O)N(c1ccc(Cl)cc1)C2=O)N1CCN(c2ccccn2)CC1`, the inhibition is 7.23% (inactive).

For `CCCc1cc(=O)[nH]c(SCC(=O)Nc2ccc(C(=O)Nc3ccccc3OC)cc2)n1`, the inhibition is 10.3% (inactive).

On to `Brc1c(CSc2nncc3ccccc23)nc2ccccn12`, for which the inhibition was 0.34% (inactive).

`CC1C(C)N(C(=O)CCl)c2ccccc2N1C(=O)CCl` (centres undefined): the inhibition was -4% (inactive).

Consider `O=C(Cn1nnc2ccccc2c1=O)Nc1cc(C(F)(F)F)ccc1N1CCOCC1`, for which the inhibition is 30.3% (active).

Consider `O=C(Nc1ccccc1)c1nnsc1S(=O)(=O)c1ccc(Cl)cc1`, for which the inhibition was 22.3% (inactive).

As to `COc1ccc(NC(=O)CN2C(=O)NC(C)(c3ccccc3)C2=O)cn1` (centres undefined), the inhibition was -0.87% (inactive).

`COc1ccc(CCNC(=O)CSCc2ccc(Br)cc2)cc1OC`: the inhibition was 1.08% (inactive).

`CCn1c2ccccc2c2cc(NC(=O)COC(=O)c3cc(S(=O)(=O)N4CCCCC4)ccc3Cl)ccc21`: the inhibition is -0.18% (inactive).

In the case of `CCCCCOC(=O)C1=C(C)Nc2nnnn2C1c1ccc(OC)c(OC)c1OC` (centres undefined), the inhibition is 12.4% (inactive).

With `COC(=O)[C@H](C)[C@H]1C[C@]1(C)[C@H](NC(=O)OCc1ccccc1)c1ccccc1`, the inhibition was 5.83% (inactive).

For `O=C(N/C(=C\c1ccc(O)cc1)C(=O)N1CCCCC1)c1ccccc1`, the inhibition was 2.84% (inactive).

`CN(C)CCN1CCN(c2cc(-c3cccc(Cl)c3)nc3ccnn23)CC1`: the inhibition is 3.3% (inactive).

As for `O=C(Nc1ccccc1Cl)/C(Cl)=C(\Cl)S(=O)c1ccccc1` (centres undefined), the inhibition was 34.9% (active).

Take `O=C(COC(=O)c1cnc(Cl)c(Cl)c1)NCc1ccco1`: the inhibition was 10.1% (inactive).
